Results from ChEMBL document CHEMBL1133659, “3,4-dihydro-2(1H)-quinolinone as a novel antidepressant drug: synthesis and pharmacology of 1-[3-[4-(3-chlorophenyl)-1-piperazinyl]propyl]-3,4- dihydro-5-methoxy-2(1H)-quinolinone and its derivatives” (J Med Chem, 2000).
Where “and” joins values, the source holds several entries; their conditions need not be identical. Identical values can stand only once.

Columns and labels:
[1] = molecular target: T1, Sigma non-opioid intracellular receptor 1 (Rattus norvegicus, UniProt Q9R0C9); test: Binding affinity for sigma receptor was evaluated by the inhibitory effect on [3H]DTG to rat whole brain membranes; assay type: cell membranes
T1 sequence (Q9R0C9 whole entry): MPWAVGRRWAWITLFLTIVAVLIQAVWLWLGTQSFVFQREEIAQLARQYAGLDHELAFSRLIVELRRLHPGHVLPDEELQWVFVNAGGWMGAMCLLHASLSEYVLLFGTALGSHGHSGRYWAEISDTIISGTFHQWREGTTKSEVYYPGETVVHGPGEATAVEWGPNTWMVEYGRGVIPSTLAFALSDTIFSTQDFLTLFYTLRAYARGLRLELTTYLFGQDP
Procedure, shortened: (§1)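 Bound ligand collected by filtration onto PEI-soaked filters and counted by scintillation; nonspecific binding defined with haloperidol. IC50 by nonlinear least-squares fit; mean ± SE of three experiments, or a single experiment where no SE is given.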

Mus musculus [2] = species: Mus musculus; test: Effect on the sleeping time of mice before halothane load (control group); assay type: functional
Procedure, shortened: (§2)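 Groups of 10 mice received compound orally 1 h before testing, at 100 mg/kg unless another dose is noted. Vehicle was 0.5% gum arabic in 0.9% saline, and controls received vehicle alone. Mice were exposed to 4% halothane in air at 2 L/min. Sleeping time ran from loss to recovery of righting reflex (mean ± SE s), expressed as % of control. Two-tailed t-test was used.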

Mus musculus [3] = test: Effect on the sleeping time of mice anesthetized with halothane (treated group); assay type: functional; procedure, shortened: as §2
Mus musculus [4] = test: Effect on Immobility Time in the Forced-Swimming Test in Mice at the dose of 0 mg/kg po; assay type: functional
Procedure, shortened: (§3)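 Mice, 8 per group. Dosing was oral, either as a single dose 1 h before testing on day 2 or repeated once daily for 4 days. Each mouse swam 6 min in a cylinder with 6 cm of water at 22-23 °C, and immobility was scored over the last 4 min. Results are mean ± SE seconds and % of control, analysed by one-way ANOVA with Dunnett's test.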

Mus musculus [5] = species: Mus musculus; test: Effect on recovery time for coma induced in mice by cerebral concussion (control group); assay type: functional
Procedure, shortened: (§4)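 Groups of 10 mice received compound orally 1 h before head concussion, at 100 mg/kg unless another dose is noted. Vehicle was 0.5% gum arabic in saline, and controls received vehicle alone. The read-out was time to reappearance of the righting reflex (mean ± SE s), expressed as % of control. Two-tailed t-test was used.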

Mus musculus [6] = species: Mus musculus; test: Effect on recovery time for coma induced in mice by cerebral concussion (treated group); assay type: functional; procedure, shortened: as §4
Mus musculus [7] = test: Effect on Immobility Time in the Forced-Swimming Test in Mice at the dose of 10 mg/kg po; assay type: functional; procedure, shortened: as §3
Mus musculus [8] = test: Effect on Immobility Time in the Forced-Swimming Test in Mice at the dose of 1 mg/kg po; assay type: functional; procedure, shortened: as §3
Mus musculus [9] = test: Effect on the sleeping time of mice anesthetized with halothane (treated group) (30 mg/kg); assay type: functional; procedure, shortened: as §2
Mus musculus [10] = test: Effect on the time required for recovery from coma induced in mice by cerebral concussion at the dose of 10 mg/kg po; assay type: functional
Procedure, shortened: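 In the concussion-coma test in mice (n = 10), compound was given orally 1 h before concussion, and antagonists were pre-dosed 15 min to 1 h before the test compound. The read-out was time to recovery of the righting reflex as % of control. Statistics were two-tailed t-test versus control and one-way ANOVA with Dunnett's test versus the treated group.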

[11] = molecular target: T1, Sigma non-opioid intracellular receptor 1; test: Binding affinity for sigma receptor was evaluated by the inhibitory effect on [3H]DTG to rat whole brain membranes.; assay type: functional, cell membranes; procedure, shortened: as §1
Mus musculus [12] = test: Effect on the sleeping time of mice anesthetized with halothane (treated group) (p <0.01); assay type: functional; procedure, shortened: as §2
Mus musculus [13] = test: Effect on Immobility Time in the Forced-Swimming Test in Mice at the dose of 0 mg/kg po for repeated administration; assay type: functional; procedure, shortened: as §3
Mus musculus [14] = test: Effect on Immobility Time in the Forced-Swimming Test in Mice at the dose of 0 mg/kg po for single administration; assay type: functional; procedure, shortened: as §3
Mus musculus [15] = test: Effect on Immobility Time in the Forced-Swimming Test in Mice at the dose of 10 mg/kg po for repeated administration; assay type: functional; procedure, shortened: as §3
Mus musculus [16] = test: Effect on Immobility Time in the Forced-Swimming Test in Mice at the dose of 10 mg/kg po for single administration; assay type: functional; procedure, shortened: as §3
Mus musculus [17] = test: Effect on Immobility Time in the Forced-Swimming Test in Mice at the dose of 30 mg/kg po for repeated administration; assay type: functional; procedure, shortened: as §3
Mus musculus [18] = test: Effect on Immobility Time in the Forced-Swimming Test in Mice at the dose of 30 mg/kg po for single administration; assay type: functional; procedure, shortened: as §3

| SMILES | IC50 [1] | Sleeping time (Mus musculus [2]) | Sleeping time (Mus musculus [3]) | RRT (Mus musculus [5]) | RRT (Mus musculus [6]) | other results |
| --- | --- | --- | --- | --- | --- | --- |
| Br.O=C1CCc2c(Cl)cccc2N1CCCN1CCN(c2cccc(O)c2)CC1 | 240 nM | 564 s | 529 s | – | – | – |
| COc1cccc2c1CCC(=O)N2CCCN1CCN(c2cccc(Cl)c2)CC1.CS(=O)(=O)O.O | – | 613 s | – | 165 s | <49 s | Time (Mus musculus [4]): 199 s; Time (Mus musculus [7]): <138 s; Time (Mus musculus [8]): <140 s; Sleeping time (Mus musculus [9]): <414 s |
| COc1cccc2c1CCC(=O)N2CCCN1CCN(c2cccc(Cl)c2)CC1.Cl | – | 566 s | <294 s | 180 s | <36 s | Time (Mus musculus [4]): 115 s; Time (Mus musculus [7]): <61 s; Time (Mus musculus [8]): <56 s |
| Cc1ccccc1NC(=N)Nc1ccccc1C | – | – | – | 153 s | <101 s | RRT (Mus musculus [10]): <81 s and <210 s |
| COc1cccc2c1ccc(=O)n2CCCN1CCN(c2cccc(Br)c2)CC1 | – | – | – | 122 s | <70 s | – |
| COc1cccc2c1CCC(=O)N2CCCN1CCN(c2ccc(Cl)cc2)CC1 | – | 465 s | 496 s | – | – | IC50 [11]: 460 nM |
| COc1cccc2c1CCC(=O)N2CCCN1CCN(c2cccc(C)c2)CC1 | – | 353 s | 426 s | – | – | – |
| COc1cccc2c1CCC(=O)N2CCCN1CCN(c2cccc(C(F)(F)F)c2)CC1 | 490 nM | 379 s | <250 s | 134 s | <48 s | – |
| CC(=O)Nc1cccc(N2CCN(CCCN3C(=O)CCc4c(Cl)cccc43)CC2)c1 | 670 nM | 565 s | – | – | – | Sleeping time (Mus musculus [12]): <778 s |
| COc1cccc2c1CCC(=O)N2CCCN1CCN(c2cccc(N)c2)CC1 | – | 553 s | <1380 s | – | – | – |
| CC(C)Oc1cccc2c1CCC(=O)N2CCCN1CCN(c2cccc(Cl)c2)CC1 | – | 353 s | 304 s | – | – | – |
| COc1cccc2c1CCC(=O)N2CCCN1CCN(c2cccc(F)c2)CC1 | – | 465 s | 600 s | – | – | – |
| COc1cccc2c1ccc(=O)n2CCCN1CCN(c2cccc(C(F)(F)F)c2)CC1 | 820 nM | – | – | 128 s | <65 s | – |
| O=c1ccc2ccc(O)cc2n1CCCN1CCN(c2ccc(F)cc2)CC1 | 1320 nM | 561 s | 582 s | – | – | – |
| O=c1ccc2ccccc2n1CCCN1CCN(c2cccc(Cl)c2)CC1 | 620 nM | 616 s | 704 s | 138 s | 111 s | – |
| COc1cccc(N2CCN(CCCN3C(=O)CCc4c(Cl)cccc43)CC2)c1 | 130 nM | 548 s | <277 s | 132 s | <36 s | – |
| O=C1CCc2c(Cl)cccc2N1CCCN1CCN(c2cccc(Cl)c2)CC1 | – | 548 s | 677 s | – | – | – |
| COc1ccc2c(c1)CCC(=O)N2CCCN1CCN(c2cccc(Cl)c2)CC1 | – | 566 s | <770 s | – | – | – |
| COc1cccc(N2CCN(CCCN3C(=O)CCc4c(OC)cccc43)CC2)c1 | – | 478 s | 579 s | – | – | – |
| O=C(Oc1ccc2c(c1)CCC(=O)N2CCCN1CCN(c2ccccc2)CC1)c1ccccc1 | – | 561 s | <1097 s | – | – | IC50 [11]: > 10000 nM |
| Cc1cccc(N2CCN(CCCOc3ccc4ccc(O)nc4c3)CC2)c1C | – | 311 s | <956 s | – | – | – |
| COc1ccc2c(c1)N(CCCN1CCN(c3cccc(Cl)c3)CC1)C(=O)CC2 | – | 566 s | <1280 s | – | – | – |
| COc1cccc2c1CCC(=O)N2CCCN1CCN(c2cccc([N+](=O)[O-])c2)CC1 | 870 nM | 553 s | <339 s | 141 s | <74 s | – |

| SMILES | IC50 [1] | Sleeping time (Mus musculus [2]) | Sleeping time (Mus musculus [3]) | RRT (Mus musculus [5]) | RRT (Mus musculus [6]) | other results |
| --- | --- | --- | --- | --- | --- | --- |
| Nc1cccc2c1CCC(=O)N2CCCN1CCN(c2cccc(Cl)c2)CC1 | – | – | – | 128 s | 129 s | – |
| CCOc1cccc2c1CCC(=O)N2CCCN1CCN(c2cccc(Cl)c2)CC1 | 870 nM | 353 s | <238 s | 113 s | <31 s | – |
| COc1cccc2c1ccc(=O)n2CCCN1CCN(c2cccc(Cl)c2)CC1 | 980 nM | – | – | 122 s | 131 s | – |
| COc1cccc2c1N(CCCN1CCN(c3cccc(Cl)c3)CC1)C(=O)CC2 | 600 nM | – | – | 128 s | 109 s | – |
| COc1cccc2c1CCC(=O)N2CCCN1CCN(c2cccc(Br)c2)CC1 | 420 nM | 498 s | <267 s | 136 s | <61 s | – |
| COc1cccc2c1CCC(=O)N2CCCN1CCN(c2cccc(O)c2)CC1 | – | 483 s | 400 s | – | – | IC50 [11]: 810 nM |
| CC(C)=CCN1CC[C@@]2(C)c3cc(O)ccc3C[C@@H]1[C@@H]2C | – | 549 s | <370 s | 170 s | <72 s | – |
| O=C1CCc2c(Cl)cccc2N1CCCN1CCN(c2cccc([N+](=O)[O-])c2)CC1 | 390 nM | – | – | 152 s | 110 s | – |
| CSc1cccc2c1CCC(=O)N2CCCN1CCN(c2cccc(Cl)c2)CC1 | – | 363 s | 439 s | – | – | – |
| COc1cccc(N2CCN(CC(=O)NC3c4c(O)c(C)cc(C)c4CC3(C)C)CC2)c1 (configuration not stated) | > 15000 nM | 625 s | <373 s | 210 s | <54 s | Time (Mus musculus [4]): 120 s; Time (Mus musculus [7]): 123 s; Time (Mus musculus [8]): 119 s |
| COc1cccc2c1CCC(=O)N2CCCN1CCN(c2ccccc2Cl)CC1 | 260 nM | 465 s | 675 s | – | – | – |
| COc1cccc2c1CCC(=O)N2CCCCN1CCN(c2cccc(Cl)c2)CC1 | – | 478 s | 549 s | – | – | – |
| CCCOc1cccc(N2CCN(CCCN3C(=O)CCc4c(Cl)cccc43)CC2)c1 | 370 nM | 465 s | 393 s | – | – | – |
| Nc1cccc(N2CCN(CCCN3C(=O)CCc4c(Cl)cccc43)CC2)c1 | 710 nM | 504 s | 646 s | – | – | – |
| O=C1CCc2c(O)cccc2N1CCCN1CCN(c2cccc(Cl)c2)CC1 | – | 585 s | 516 s | – | – | – |
| COc1cccc2c1CCC(=O)N2CCN1CCN(c2cccc(Cl)c2)CC1 | – | 498 s | 676 s | – | – | – |
| COc1cccc2c1CCC(=O)N2CCCN1CCN(c2cccc(C#N)c2)CC1 | – | 553 s | 465 s | – | – | – |
| COc1cccc2c1CCC(=O)N2CCCN1CCN(c2cc(Cl)cc(Cl)c2)CC1 | – | 363 s | 310 s | 133 s | 168 s | – |
| CN1C(=O)CN=C(c2ccccc2)c2cc(Cl)ccc21 [DIAZEPAM] | – | 245 s | <709 s | – | – | – |
| CN(C)CCCN1c2ccccc2CCc2ccccc21 [IMIPRAMINE] | – | – | – | 177 s | 290 s | Time (Mus musculus [13]): 178 s; Time (Mus musculus [14]): 198 s; Time (Mus musculus [15]): 122 s; Time (Mus musculus [16]): 158 s; Time (Mus musculus [17]): <109 s; Time (Mus musculus [18]): 160 s |
| NC(=O)[C@@H]1CCCN1C(=O)[C@H](Cc1c[nH]cn1)NC(=O)[C@@H]1CCC(=O)N1 [PROTIRELIN] | – | 663 s | <377 s | 173 s | <44 s | – |
| C[C@@H]1CN(CCCn2c3ccccc3c3ccccc32)C[C@H](C)N1 [RIMCAZOLE] | – | 482 s | 490 s | 131 s | 115 s | – |
